Measured values reported in ChEMBL document CHEMBL1146772, “Design, synthesis, and structure-activity relationship of new isobenzofuranone ligands of protein kinase C” (Bioorg Med Chem Lett, 2004).

What was measured:
[1] = target: T1, Protein kinase C alpha type (Homo sapiens, UniProt P17252); assay: Displacement of [3H]PDBu from PKC alpha at 100 uM; range 20 to 40
In short: (§1)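 Competitive [3H]PDBu binding to recombinant human PKCα (Sf9-expressed), 4.3-4.8 nM, in 50 mM Tris-HCl pH 7.5 containing 4 mM CaCl2, 100 µg/mL sonicated phosphatidylserine, 4 mg/mL BSA and 10 nM [3H]PDBu. Incubation 2 h at 0 °C, then filtration on PEI-treated glass-fiber filters and scintillation counting. 10 µM TPA defined background/nonspecific binding. Ki derived using [3H]PDBu Kd 0.19 nM (Scatchard).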

[2] = target: T1, Protein kinase C alpha type; assay: Binding affinity for protein kinase C alpha
[3] = target: T1, Protein kinase C alpha type; assay: Displacement of [3H]PDBu from PKC alpha at 100 uM; range 40 to 60; in short: as §1
[4] = target: T1, Protein kinase C alpha type; assay: Displacement of [3H]PDBu from PKC alpha at 100 uM; range 60 to 80; in short: as §1
[5] = target: T1, Protein kinase C alpha type; assay: Displacement of [3H]PDBu from PKC alpha at 100 uM; range 0 to 20; in short: as §1
[6] = target: T1, Protein kinase C alpha type; assay: Displacement of [3H]PDBu from PKC alpha at 100 uM.; in short: as §1

Ki [2]	SMILES	further results
122 nM	CCCCCCCCCCOc1cccc2c1C(=O)O[C@@]2(CO)COC(C)=O	inhibition [1]: 21%
122 nM	CCCCCCCCCCOc1cccc2c1C(=O)O[C@]2(CO)COC(C)=O	inhibition [3]: 59%
122 nM	CCCCCCCCCCCCOc1cccc2c1C(=O)O[C@@]2(CO)COC(=O)C(C)(C)C	
540 nM	CCCCCCCCCCCCOc1cccc2c1C(=O)O[C@]2(CO)COC(C)=O	inhibition [4]: 75%
540 nM	CC(=O)OC[C@@]1(CO)OC(=O)c2c(OCc3ccccc3)cccc21	inhibition [5]: 9%
540 nM	CCCCCCCCCCCCOc1cccc2c1C(=O)O[C@@]2(CO)COC(C)=O	inhibition [1]: 35%
122 nM	C=CCOC(=O)Oc1cccc2c1C(=O)O[C@]2(CO)COC(C)=O	inhibition [6]: 0%
